The values below come from ChEMBL document CHEMBL1127320, “Dual-action cephalosporins incorporating a 3'-tertiary-amine-linked quinolone” (J Med Chem, 1994).

Series [1] has as its system Enterobacter cloacae. Put plainly: In vitro minimum inhibitory concentration was measured against Enterobacter cloacae p99 (beta lactamase producer) strain. It is filed as functional.
Series [2] can be described thus: Half life was measured as degradation by HPLC analysis. It is filed as ADME.
Series [3] deals with Streptococcus pyogenes. Put plainly: In vitro minimum inhibitory concentration was measured against Streptococcus pyogenes 4 strain. It is filed as functional. Put shortly:
(§1)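 Streptococci were tested on brain heart infusion agar plus 20 units/mL catalase, Proteus on Mueller-Hinton with 3% agar, and others on Mueller-Hinton agar. Inocula were 100-fold-diluted overnight cultures, about 3 × 10^4 CFU/spot, read after overnight incubation at 36 °C.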

Series [4] concerns Klebsiella pneumoniae. Put plainly: Tested for its efficacy against systemic murine infection caused by Klebsiella pneumoniae A. It is filed as functional. The method in brief: (§2)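 CD1 Swiss albino mice (18-20 g) were infected intraperitoneally with 0.5 mL of diluted culture. Within 5 min they received 1.0 mL test solution subcutaneously at the dorsal neck, in dilutions spanning 250–0.05 mg/kg. P. aeruginosa groups received a second dose at 3 h. Groups were six mice. ED50 was calculated by Reed–Muench interpolation of cumulative survival.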

The subject of series [5] is Staphylococcus aureus. Put plainly: Tested for its efficacy against systemic murine infection caused by Staphylococcus aureus smith. It is filed as functional. The method in brief: as §2
Series [6] relates to Staphylococcus aureus. The series is described as follows: In vitro minimum inhibitory concentration was measured against Staphylococcus aureus 753 (Methicillin resistant) strain. It is filed as functional.
For series [7], the target named is T1, Penicillin-binding protein 1B (Escherichia coli K-12) (UniProt P02919).
T1 sequence (whole entry): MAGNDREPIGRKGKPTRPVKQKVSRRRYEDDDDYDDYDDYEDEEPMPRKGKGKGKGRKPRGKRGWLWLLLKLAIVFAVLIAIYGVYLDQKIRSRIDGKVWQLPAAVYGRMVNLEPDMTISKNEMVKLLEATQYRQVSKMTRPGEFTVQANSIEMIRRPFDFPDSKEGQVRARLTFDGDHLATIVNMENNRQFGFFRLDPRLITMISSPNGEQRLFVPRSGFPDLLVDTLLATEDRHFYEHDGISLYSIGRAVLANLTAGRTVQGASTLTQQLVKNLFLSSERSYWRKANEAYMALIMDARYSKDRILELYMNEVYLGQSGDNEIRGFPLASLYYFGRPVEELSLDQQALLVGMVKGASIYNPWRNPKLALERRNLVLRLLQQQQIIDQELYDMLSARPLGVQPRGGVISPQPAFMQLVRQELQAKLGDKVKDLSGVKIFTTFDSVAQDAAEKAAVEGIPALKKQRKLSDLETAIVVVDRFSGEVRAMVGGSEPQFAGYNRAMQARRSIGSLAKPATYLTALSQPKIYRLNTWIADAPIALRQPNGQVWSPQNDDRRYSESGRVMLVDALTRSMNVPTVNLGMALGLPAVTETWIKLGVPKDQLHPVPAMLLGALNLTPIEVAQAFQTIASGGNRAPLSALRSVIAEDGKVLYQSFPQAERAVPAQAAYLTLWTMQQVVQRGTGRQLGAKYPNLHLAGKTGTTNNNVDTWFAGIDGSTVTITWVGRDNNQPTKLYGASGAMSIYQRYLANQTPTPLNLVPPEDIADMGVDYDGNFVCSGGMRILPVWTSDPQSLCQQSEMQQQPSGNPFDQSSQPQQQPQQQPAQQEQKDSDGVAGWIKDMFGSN
Put plainly: Affinity for penicillin binding protein 1b of Escherichia coli UB1005 (DC0) was evaluated. Further details: unit not given here. Put shortly:
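Solubilised membranes from sonicated E. coli UB1005 served as the binding-protein source. Binding was read as inhibition of [14C]penicillin G binding.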

In series [8] the test system is Micrococcus luteus. Put plainly: In vitro minimum inhibitory concentration was measured against Micrococcus luteus ATCC 9341 strain. It is filed as functional. The method in brief: as §1
Series [9] deals with Proteus mirabilis. The series is described as follows: In vitro minimum inhibitory concentration was measured against Proteus mirabilis 90 strain. It is filed as functional. Put shortly: as §1
Series [10] concerns Serratia marcescens. Put plainly: Tested for its efficacy against systemic murine infection caused by Serratia marcescens SM. It is filed as functional. Put shortly: as §2
In series [11] the test system is Pseudomonas aeruginosa. Put plainly: Tested for its efficacy against systemic murine infection caused by Pseudomonas aeruginosa 8780. It is filed as functional. Put shortly:
as §2

The subject of series [12] is Streptococcus pneumoniae. The series is described as follows: In vitro minimum inhibitory concentration was measured against Streptococcus pneumoniae 6301 strain. It is filed as functional. Put shortly:
as §1

Series [13] deals with Streptococcus pneumoniae. The series is described as follows: Tested for its efficacy against systemic murine infection caused by Streptococcus pneumoniae 6301. It is filed as functional. Put shortly:
as §2

The subject of series [14] is Penicillin-binding protein 3 (Escherichia coli). The series is described as follows: Affinity for penicillin binding protein 3 of Escherichia coli UB1005 (DC0) was evaluated. Further details: unit not given here.
For series [15], the system named is Enterobacter cloacae. The series is described as follows: Tested for its efficacy against systemic murine infection caused by Enterobacter cloacae 5699. It is filed as functional.
Series [16] has as its system Pseudomonas aeruginosa. Put plainly: Bacterial challenge for systemic murine infection against Pseudomonas aeruginosa 8780. It is filed as functional. The method in brief:
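Mouse protection test in CD1 Swiss albino mice (18-20 g) infected intraperitoneally with 0.5 mL of diluted bacterial suspension. Subcutaneous doses (250 to 0.05 mg/kg) were given immediately after infection and again 3 h later. Six mice per group were used. ED50 was obtained by the Reed-Muench method.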

In series [17] the test system is Klebsiella pneumoniae. The series is described as follows: Bacterial challenge for systemic murine infection against Klebsiella pneumoniae A. It is filed as functional. Put shortly:
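Mouse protection test in CD1 Swiss albino mice (18-20 g). Mice were infected intraperitoneally with 0.5 mL of diluted bacterial suspension. A single subcutaneous dose at the dorsal neck base was given within 5 min, with doses from 250 to 0.05 mg/kg. Six mice per group were used. ED50 was obtained by the Reed-Muench method.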

Series [18] deals with Pseudomonas aeruginosa. Put plainly: tested for its efficacy against systemic murine infection caused by Pseudomonas aeruginosa 8780.
Series [19] deals with Streptococcus pneumoniae. Put plainly: tested for its efficacy against systemic murine infection caused by Streptococcus pneumoniae 6301. It is filed as functional. Put shortly:
as §2

Series [20] relates to Streptococcus pyogenes. The series is described as follows: In vitro minimum inhibitory concentration was measured against Streptococcus pyogenes 4 strain.; (</=). It is filed as functional. The method in brief:
(§3)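 MICs were determined by agar dilution with 2-fold dilutions giving final 128–0.0156 µg/mL, extended to 0.000977 µg/mL where needed. Streptococci were tested on brain heart infusion agar plus 20 units/mL catalase, Proteus on Mueller-Hinton with 3% agar, and others on Mueller-Hinton agar. Inocula were 100-fold-diluted overnight cultures, about 3 × 10^4 CFU/spot, read after overnight incubation at 36 °C.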

In series [21] the test system is Klebsiella pneumoniae. The series is described as follows: tested for its efficacy against systemic murine infection caused by Klebsiella pneumoniae A. It is filed as functional. Put shortly:
as §2

The test system of series [22] is Staphylococcus aureus. Put plainly: tested for its efficacy against systemic murine infection caused by Staphylococcus aureus smith. It is filed as functional. The method in brief:
as §2

Series [23] has as its system Streptococcus pneumoniae. The series is described as follows: In vitro minimum inhibitory concentration was measured against Streptococcus pneumoniae 6301 strain.; (</=). It is filed as functional. The method in brief: as §3
The subject of series [24] is Proteus mirabilis. Put plainly: In vitro minimum inhibitory concentration was measured against Proteus mirabilis 90 strain.; (</=). It is filed as functional. The method in brief: as §3
Series [25] relates to Enterobacter cloacae. The series is described as follows: tested for its efficacy against systemic murine infection caused by Enterobacter cloacae 5699. It is filed as functional. Put shortly:
as §2

Series [26] relates to Serratia marcescens. The series is described as follows: tested for its efficacy against systemic murine infection caused by Serratia marcescens SM. It is filed as functional. Put shortly: as §2

The structures appear in SMILES notation. ≈ marks a conversion by molar mass, not a printed value. Where only a bound is given, the exact number is not on record here.

In general, MIC refers to the lowest concentration found to suppress growth. In general, half-life refers to the time needed for the level to fall by half in the phase considered. A word on the ED50: it is the dose at which the effect has come halfway, by size or by number of responders. Turning to `CO/N=C(\C(=O)N[C@@H]1C(=O)N2C(C(=O)O)=C(CN3CCN(c4cc5c(cc4F)c(=O)c(C(=O)O)cn5C4CC4)CC3)CS[C@H]12)c1csc(N)n1`, the minimum inhibitory concentration (MIC) worked out at 0.125 µg/mL (≈ 0.172 µM) in series [1]; 0.063 µg/mL (≈ 0.0867 µM) in series [3]; 4 µg/mL (≈ 5.5 µM) in series [6]; 0.125 µg/mL (≈ 0.172 µM) in [8]; 2 µg/mL (≈ 2.75 µM) in [9]; 0.063 µg/mL (≈ 0.0867 µM) in [12]. The compound also gave a half-life in series [2] of 6 days. The ED50 in [4] was 25 mg/kg; in series [5], more than 100 mg/kg; in [10] it was 25 mg/kg; in [11], 38 mg/kg; in series [13] it was 54 mg/kg; in [15], 14 mg/kg. Also, the Binding affinity was more than 100 in series [7] and 0.5 in series [14]. Further, the LD50 in series [16] and in [17] was more than 10000 each time.
Consider `CO/N=C(\C(=O)N[C@@H]1C(=O)N2C(C(=O)O)=C(COC(C)=O)CS[C@H]12)c1csc(N)n1` [CEFOTAXIME], for which the ED50 in [18] was more than 250 mg/kg; in series [19], 69 mg/kg; in series [21], 45 mg/kg; in series [22], 6 mg/kg; in [25], 50 mg/kg; in [26], less than 25 mg/kg. Further, the MIC in [1] is 64 µg/mL (≈ 141 µM); in series [20], not above 0.016 µg/mL; in series [6], more than 128 µg/mL; in series [23], less than 0.016 µg/mL; in [8] it was 0.031 µg/mL (≈ 0.0681 µM); in series [24], less than 0.016 µg/mL. The same compound registered a Binding affinity in series [7] of 0.5. The LD50 in series [16] is on record as more than 250; in [17] it was 45.
